Data: ChEMBL document CHEMBL5653606 (J Pharmacol Exp Ther, 2011)
Active and inactive are the calls of the source.

Experiments:
[1] = target: T1, Fatty-acid amide hydrolase 1 (Rattus norvegicus) (UniProt P97612); conditions: Sprague-Dawley, dose 10.0 mg/kg, route po
T1 sequence (whole entry): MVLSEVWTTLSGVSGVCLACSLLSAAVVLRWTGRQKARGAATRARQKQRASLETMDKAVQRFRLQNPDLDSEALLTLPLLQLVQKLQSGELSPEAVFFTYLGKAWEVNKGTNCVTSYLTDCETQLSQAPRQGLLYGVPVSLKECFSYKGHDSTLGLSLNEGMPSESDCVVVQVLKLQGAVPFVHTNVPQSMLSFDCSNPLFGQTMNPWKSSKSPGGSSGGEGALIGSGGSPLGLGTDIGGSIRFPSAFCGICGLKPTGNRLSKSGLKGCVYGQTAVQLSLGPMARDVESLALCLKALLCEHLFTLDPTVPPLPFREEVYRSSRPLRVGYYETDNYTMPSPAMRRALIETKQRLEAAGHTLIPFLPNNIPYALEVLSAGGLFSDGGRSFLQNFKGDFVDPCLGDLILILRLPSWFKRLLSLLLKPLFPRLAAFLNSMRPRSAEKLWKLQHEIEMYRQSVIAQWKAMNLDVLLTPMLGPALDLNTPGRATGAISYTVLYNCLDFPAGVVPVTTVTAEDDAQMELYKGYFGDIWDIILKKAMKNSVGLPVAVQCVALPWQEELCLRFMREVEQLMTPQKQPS

[2] = target: T1, Fatty-acid amide hydrolase 1 (Rattus norvegicus); conditions: Sprague-Dawley, dose 10.0 mg/kg, route po; remark: listed apart in the source
[3] = target: T1, Fatty-acid amide hydrolase 1 (Rattus norvegicus); conditions: Sprague-Dawley, dose 10.0 mg/kg, route po; remark: listed apart in the source
[4] = target: T1, Fatty-acid amide hydrolase 1 (Rattus norvegicus); conditions: Sprague-Dawley, dose 10.0 mg/kg, route po; remark: listed apart in the source
[5] = target: T1, Fatty-acid amide hydrolase 1 (Rattus norvegicus); conditions: Sprague-Dawley, dose 10.0 mg/kg, route po; remark: listed apart in the source
[6] = target: T1, Fatty-acid amide hydrolase 1 (Rattus norvegicus); conditions: Sprague-Dawley, dose 10.0 mg/kg, route po; remark: listed apart in the source
[7] = target: T1, Fatty-acid amide hydrolase 1 (Rattus norvegicus); conditions: Sprague-Dawley, dose 10.0 mg/kg, route po; remark: listed apart in the source
Mus musculus [8] = test: In vivo inhibition of rhodamine-azide tagged FAAH expressed in mouse brain at 10 mg/kg, ip administered for 2 hrs by CC-ABPP method based in-gel fluorescence scanning analysis; assay type: functional, organism-based
Procedure, shortened: (§1)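 Alkyne analog given at 10 mg/kg i.p. to FAAH(+/+) or FAAH(−/−) mice. Animals killed at 2 h. Brain or liver proteomes click-reacted with rhodamine-azide tag, then analyzed by in-gel fluorescence scanning.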

Mus musculus [9] = test: In vivo inhibition of rhodamine-azide tagged FAAH expressed in mouse liver at 10 mg/kg, ip administered for 2 hrs by CC-ABPP method based in-gel fluorescence scanning analysis; assay type: functional, organism-based
Procedure, shortened: as §1

[10] = target: T2, Fatty-acid amide hydrolase 1 (Homo sapiens) (UniProt O00519); test: Inhibition of FAAH (unknown origin) assessed as kinact/Ki ratio in presence of glutamate dehydrogenase by 384-well format microplate reader assay
T2 sequence (whole entry): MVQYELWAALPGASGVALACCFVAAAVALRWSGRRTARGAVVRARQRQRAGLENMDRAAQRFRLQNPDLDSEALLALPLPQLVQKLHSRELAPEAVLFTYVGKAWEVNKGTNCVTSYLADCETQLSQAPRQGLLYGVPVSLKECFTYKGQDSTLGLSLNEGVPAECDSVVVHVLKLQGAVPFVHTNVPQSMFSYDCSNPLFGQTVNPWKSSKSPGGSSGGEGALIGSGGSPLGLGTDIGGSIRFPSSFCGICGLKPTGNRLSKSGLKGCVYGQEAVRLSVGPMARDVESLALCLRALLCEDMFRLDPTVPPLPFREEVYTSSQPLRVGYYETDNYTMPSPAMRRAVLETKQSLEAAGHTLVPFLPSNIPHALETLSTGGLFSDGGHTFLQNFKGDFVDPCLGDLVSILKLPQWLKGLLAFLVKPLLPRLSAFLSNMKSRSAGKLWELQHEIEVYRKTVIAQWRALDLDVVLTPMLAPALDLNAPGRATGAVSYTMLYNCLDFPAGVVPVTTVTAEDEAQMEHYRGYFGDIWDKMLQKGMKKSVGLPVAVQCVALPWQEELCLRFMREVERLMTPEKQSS

Mus musculus [11] = test: Antinociceptive activity in C57BL6/J mouse assessed as increase in catalepsy at 10 mg/kg, ip administered for 30 mins; assay type: functional, organism-based
Procedure, shortened: (§2)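 Tetrad test in male C57BL6/J mice (7 weeks old; n = 8/group). Dosed i.p. at 10 ml/kg in 18:1:1 saline/Emulphor/ethanol, with a vehicle control group. Locomotive activity, thermal nociception (tail-immersion latency), catalepsy (60 s) and body temperature were assessed 30 min postdosing.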

Mus musculus [12] = test: Antinociceptive activity in C57BL6/J mouse assessed as reduction in locomotive activity at 10 mg/kg, ip administered for 30 mins; assay type: functional, organism-based
Procedure, shortened: as §2

Mus musculus [13] = test: Antinociceptive activity in C57BL6/J mouse assessed as increase in tail-immersion latency at 10 mg/kg, ip administered for 30 mins; assay type: functional, organism-based
Procedure, shortened: as §2

Mus musculus [14] = test: Antinociceptive activity in C57BL6/J mouse assessed as increase in body temperature at 10 mg/kg, ip administered for 30 mins; assay type: functional, organism-based
Procedure, shortened: as §2

Rattus norvegicus [15] = test: Antihyperalgesic activity in CFA induced Sprague-Dawley rat assessed as partial reduction of mechanical allodynia at 3 mg/kg, ip by von frey test; assay type: functional, organism-based
Procedure, shortened: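 CFA (150 μl, 1 mg/ml in mineral oil) injected into the plantar hind paw of male Sprague-Dawley rats (200–250 g). On day 5, the CB1 or CB2 antagonist was given at 3 mg/kg i.p. 10 min before testing, alongside a 3 mg/kg p.o. dose of the FAAH inhibitor. Mechanical paw withdrawal thresholds were measured with Von Frey hairs; n = 8 rats/group.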

[16] = target: T3, Fatty-acid amide hydrolase 1 (Mus musculus) (UniProt O08914); test: Inhibition of FAAH in mouse brain at 10 uM in presence of FP-rhodamine by competitive activity-based protein profiling method; assay type: tissue-based
T3 sequence (whole entry): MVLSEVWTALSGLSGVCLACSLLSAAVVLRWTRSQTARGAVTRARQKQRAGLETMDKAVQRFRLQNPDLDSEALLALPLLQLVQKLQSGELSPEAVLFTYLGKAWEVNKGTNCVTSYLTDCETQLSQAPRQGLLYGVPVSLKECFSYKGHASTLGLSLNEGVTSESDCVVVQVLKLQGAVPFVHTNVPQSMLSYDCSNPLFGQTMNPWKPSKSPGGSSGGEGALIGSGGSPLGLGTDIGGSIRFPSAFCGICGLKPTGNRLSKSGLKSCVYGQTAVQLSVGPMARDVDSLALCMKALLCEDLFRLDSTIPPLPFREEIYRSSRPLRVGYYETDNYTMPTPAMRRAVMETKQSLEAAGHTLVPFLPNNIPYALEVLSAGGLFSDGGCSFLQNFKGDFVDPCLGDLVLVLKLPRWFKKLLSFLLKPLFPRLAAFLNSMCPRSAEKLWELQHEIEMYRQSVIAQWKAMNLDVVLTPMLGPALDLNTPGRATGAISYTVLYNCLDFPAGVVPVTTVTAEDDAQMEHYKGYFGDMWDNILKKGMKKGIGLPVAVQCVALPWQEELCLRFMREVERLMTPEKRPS
Procedure, shortened: (§3)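 Competitive ABPP on human and mouse brain, liver and heart proteomes (membrane and soluble fractions), exposed to compound at 10 or 100 μM or to DMSO. Serine hydrolases were then labeled with FP-rhodamine. Gels were read by fluorescence scanning, and loss of band labeling (FAAH or other hydrolases by kDa) was judged.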

[17] = target: T2, Fatty-acid amide hydrolase 1 (Homo sapiens); test: Inhibition of FAAH in human brain at 100 uM in presence of FP-rhodamine by competitive activity-based protein profiling method; assay type: tissue-based
Procedure, shortened: as §3

[18] = target: T2, Fatty-acid amide hydrolase 1 (Homo sapiens); test: Inhibition of human FAAH assessed as kinact/Ki ratio in presence of glutamate dehydrogenase by 384-well format microplate reader assay
Procedure, shortened: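 Glutamate dehydrogenase-coupled assay in 384-well format, 50 μl final volume. NAD⁺ formed from ammonia released by oleamide hydrolysis, followed at 340 nm.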

[19] = target: T2, Fatty-acid amide hydrolase 1 (Homo sapiens); test: Inhibition of FAAH in human brain at 10 uM in presence of FP-rhodamine by competitive activity-based protein profiling method; assay type: tissue-based
Procedure, shortened: as §3

[20] = target: T3, Fatty-acid amide hydrolase 1 (Mus musculus); test: Inhibition of FAAH in mouse brain at 100 uM in presence of FP-rhodamine by competitive activity-based protein profiling method; assay type: tissue-based
Procedure, shortened: as §3

Rattus norvegicus [21] = test: Antihyperalgesic activity in MIA induced Sprague-Dawley rat assessed as increased joint compression thresholds at 30 mg/kg, po administered twice daily for 3 consecutive days measured after 2 to 4 hrs; assay type: functional, organism-based; conditions: time 3.0 day
Procedure, shortened: (§4)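 Male Sprague-Dawley rats (220–270 g), isoflurane-anesthetized, given 2 mg MIA in 0.9% saline (50 μl) intra-articular into the knee. From day 14, oral dosing at 10 ml/kg once daily for 3 days in 4% 2-hydroxypropyl-β-cyclodextrin/1% ethanol in 0.01 M HCl. Celecoxib 30 mg/kg in 0.5% methylcellulose twice daily. Joint compression threshold by digital Randall-Selitto at 2 and 4 h postdose on days 1 and 3; n = 10/group.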

Rattus norvegicus [22] = test: Antihyperalgesic activity in MIA induced Sprague-Dawley rat assessed as effect on pain behaviour in contralateral knee joint at 0.3 to 3 mg/kg, po administered once daily for 3 consecutive days; assay type: functional, organism-based; conditions: dose 0.3-3 mg/kg, time 3.0 day
Procedure, shortened: as §4

Mus musculus [23] = test: In vivo inhibition of rhodamine-azide tagged FAAH in FAAH knockout mouse liver at 10 mg/kg, ip administered for 2 hrs by CC-ABPP method based in-gel fluorescence scanning analysis; assay type: functional, organism-based
Procedure, shortened: as §1

[24] = target: T1, Fatty-acid amide hydrolase 1 (Rattus norvegicus); test: Inhibition of rat FAAH assessed as kinact/Ki ratio in presence of glutamate dehydrogenase by 384-well format microplate reader assay
Procedure, shortened: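 Purified recombinant FAAH (>95% pure), human or rat. Glutamate dehydrogenase-coupled assay in 384-well format, 50 μl final volume. NAD⁺ formed from ammonia released by oleamide hydrolysis, followed at 340 nm.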

## COc1ccc2cc([C@H](C)C(=O)O)ccc2c1
[1]
  inhibition: inactive
[2]
  inhibition: inactive
[3]
  inhibition: inactive
[4]
  inhibition: inactive
[5]
  inhibition: inactive
[6]
  inhibition: inactive
[7]
  inhibition: inactive

## C#CCCCOc1ccc(Oc2cccc(C=C3CCN(C(=O)Nc4cccnn4)CC3)c2)nc1
Mus musculus [8]
  inhibition: Active
Mus musculus [9]
  inhibition: Active
[10]
  Ratio: 11900 M⁻¹ s⁻¹

## Cc1c(C(=O)c2cccc3ccccc23)c2cccc3c2n1[C@H](CN1CCOCC1)CO3
Mus musculus [11]
  Activity: Toxic
Mus musculus [12]
  Activity: Toxic
Mus musculus [13]
  Activity: Toxic
Mus musculus [14]
  Activity: Toxic

## Cc1ccc(Cn2nc(C(=O)N[C@@H]3C(C)(C)[C@@H]4CC[C@@]3(C)C4)cc2-c2ccc(Cl)c(C)c2)cc1
Rattus norvegicus [15]
  Activity: inactive

## NC(=O)c1cccc(-c2cccc(OC(=O)NC3CCCCC3)c2)c1
[16]
  inhibition: Active
[17]
  inhibition: Active
[18]
  Ratio: 1590 M⁻¹ s⁻¹
[19]
  inhibition: Active
[20]
  inhibition: Active

## Cc1ccc(-c2cc(C(F)(F)F)nn2-c2ccc(S(N)(=O)=O)cc2)cc1
Rattus norvegicus [21]
  Activity: Active
Rattus norvegicus [22]
  Activity: inactive

## C#CCCCCCCCCCNC(=O)Oc1cccc(-c2cccc(C(N)=O)c2)c1
Mus musculus [8]
  inhibition: Active
Mus musculus [9]
  inhibition: Active
Mus musculus [23]
  inhibition: Active

## Cc1c(C(=O)NN2CCCCC2)nn(-c2ccc(Cl)cc2Cl)c1-c1ccc(Cl)cc1
Rattus norvegicus [15]
  Activity: inactive

## O=C(Nc1ccccc1)N1CCC(Cc2cnc3ccccc3c2)CC1
[24]
  Ratio: 104 M⁻¹ s⁻¹
